Assay: Toxicity liver stage against HepG2, at 10uM
Format: cell-based
Set-up: test concentration 10 uM, cell line HepG2-A16-CD81EGFP
Conditions: human, HepG2-A16-CD81EGFP cells; read-out: INHIBITION
Outline: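 Uninfected HepG2-A16-CD81EGFP cells, 3 × 10^3 per well, 1536-well, plated on prespotted compound at 10 μM final, parasite-free screening media added to match infected plates; puromycin 10 μM positive, DMSO 0.5% negative; run in parallel with 48 h PbLuc assay at 37 °C, 5% CO2; viability by CellTiter-Glo luminescence, normalized to controls.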

Row | Structure (SMILES) | cytotoxicity at 10 µM
1 | CCOC(=O)c1coc(N2CCC(N3CCC(O)CC3)CC2)n1 | 6.41%
2 | Cc1cnc(C(=O)N2CCCCC2c2ccc(CN(C)C)cc2)cn1 (stereo unspecified) | -2.46%
3 | Cc1cc(NC2CCN(CC3CCCO3)CC2)n2nc(C)c(C)c2n1 (stereo unspecified) | 8.96%
4 | COCCN(Cc1ccncc1)C(=O)C1COc2ccccc2C1 (stereo unspecified) | 6.77%
5 | CCN1CC(C(=O)NCCCc2nc(C)c(C)s2)CC1=O (stereo unspecified) | -7.03%
6 | CCO[C@H]1C[C@@H](O)C12CCN(S(=O)(=O)c1ccccc1OC)CC2 | 2.01%
7 | c1cc(CN2CCC(c3ccncc3)CC2)cc(Cn2cccn2)c1 | -10.1%
8 | Cc1ccc(C)c2c(O)cc(CN3CCC(c4nncn4C)CC3)nc12 | -2.24%
9 | Cc1cc(NC(=O)c2ccc(N3CCOCC3)c(C)c2)[nH]n1 | -35.1%
10 | CSCCCN(CCN1CCOCC1)Cc1ccco1 | 8.05%
11 | CC(C)c1cc(C(=O)N(C)C(C)c2nccs2)no1 (stereo unspecified) | -9.15%
12 | Cn1ccnc1CN1CCC(Cn2cc(-c3ccncc3)nn2)CC1 | -4.5%
13 | NCC1CN(Cc2cn(CCC(N)=O)c3ccccc23)CCO1 (stereo unspecified) | 4.01%
14 | C=C(C)CN1CCC(n2cc(C3CCCC3)nn2)CC1 | 4.98%
15 | CCOC(=O)c1coc(N2CCN(C(=O)c3cccc(OC)c3)CC2)n1 | 8.15%
16 | Cc1ncnc(N2CCN(C(=O)C3CC4(CCNCC4)CN3)CC2)c1C (stereo unspecified) | -14.7%
17 | Cc1nc(CCNC(=O)C2CC(=O)N(C(C)(C)C)C2)sc1Cl (stereo unspecified) | 16.8%
18 | Nc1ccnc(-c2cc(NC3CCNCC3)nc3[nH]ccc23)c1 | 3.18%
19 | COCC(=O)N1C[C@@H](C)[C@](O)(C(C)C)C1 | 1.69%

Row | Structure (SMILES) | cytotoxicity at 10 µM
20 | N#Cc1ccccc1CN1CCCC(c2nccn2CC2CCC2)C1 (stereo unspecified) | -5.06%
21 | CCOc1ccc(Cl)cc1C(C(=O)O)N1CCCC1 (stereo unspecified) | 0.95%
22 | O=C(c1ccc2nccn2c1)N1CCC(CCn2cccn2)CC1 | -1.63%
23 | CC(C)c1cc(N(C)Cc2noc(C3CCCC3)n2)n2nccc2n1 | -0.0395%
24 | COc1ccc(OCC2CCCN(Cc3ccncc3)C2)cc1 (stereo unspecified) | -8.44%
25 | CCS(=O)(=O)CCNCc1cc(O)c2cc(C)cc(C)c2n1 | 1.36%
26 | CCc1cnc(C)nc1N1CCN(C(N)=O)CC1 | -46.3%
27 | Cc1ccc(Cl)c(C)c1NC(=O)N1CCCN(Cc2ccccn2)CC1 | 0.617%
28 | COc1ccc(OC)c(C2CCN(Cc3nc(C)n4ccccc34)C2)c1 (stereo unspecified) | -8.66%
29 | Cc1cnn(CCNCC(=O)NCCOc2ccc(F)cc2)c1 | -4.45%
30 | Cc1cc(CNC2CCCN(Cc3noc(C4CC4)n3)C2)on1 (stereo unspecified) | -17.7%
31 | Cc1cc(NC(=O)NCC(c2ccc(C)o2)N2CCOCC2)n(C)n1 (stereo unspecified) | -32.5%
32 | CC(OCC1CC1)C(=O)N1CCCN(Cc2nccn2C(C)C)CC1 (stereo unspecified) | -11.9%
33 | CC(Cc1ccccc1Cl)NC(=O)Nc1cnn(CC(N)=O)c1 (stereo unspecified) | -4.23%
34 | COc1ccc(COCC(O)CNC(=O)c2cc(C)oc2C)cc1 (stereo unspecified) | -13.3%
35 | c1ccc(-c2noc(CCCN3CCCC3Cn3cccn3)n2)cc1 (stereo unspecified) | -13%
36 | COc1cccc(COCC(=O)N2CCCC(c3ccn[nH]3)C2)c1 (stereo unspecified) | -20.9%
37 | Cc1cnn(CCNCC(O)COc2ccc(Cl)cc2)c1 (stereo unspecified) | -12.6%
38 | CN(Cc1ccsc1)C(=O)Nc1ccc(S(C)(=O)=O)nc1 | 3.28%

Row | Structure (SMILES) | cytotoxicity at 10 µM
39 | CCn1cnnc1CNC(=O)NCC(c1cccs1)N1CCCC1 (stereo unspecified) | -7.72%
40 | COCc1nc(C(=O)N2CCCC2c2c(C)nn(C)c2C)cs1 (stereo unspecified) | -4.74%
41 | O=C(CCc1cccs1)N1CCCCC1Cn1cccn1 (stereo unspecified) | 1.54%
42 | Cc1nc(C)n(CC2CCCN2Cc2cc(C)on2)n1 (stereo unspecified) | 4.04%
43 | CS(=O)(=O)c1ccc(-c2cnc(C3CCCN3)cn2)cc1 (stereo unspecified) | -1.71%
44 | Cc1cc(C)nc(Nc2cc(C3CCCN(C)C3)nc(C)n2)n1 (stereo unspecified) | -5.12%
45 | CC(C)OCc1ncn2c1CN(Cc1nccs1)CCC2 | -83.6%
46 | O=C(C1CCOCC1)N1CCc2onc(COc3cccnc3)c2C1 | -69.6%
47 | CNC(=O)C1Cn2ccnc2C2(CCN(Cc3cccs3)CC2)O1 (stereo unspecified) | -70.6%
48 | O=C(c1ccc(O)cc1)N1C[C@@H]2CCN(c3cccnc3)C[C@@H]2C1 | -50.9%
49 | Cn1cc(C[C@H]2[C@H](O)CCN2Cc2ccncc2)cn1 | -78.5%
50 | COCCN1CCC2(CC1)CC(NCc1ccc(C)s1)c1ccccc12 (stereo unspecified) | -121%
51 | c1cncc(C2COC3(CCN(Cc4ccsc4)CC3)C2)c1 (stereo unspecified) | -3.74%
52 | CNC(=O)[C@H]1CC[C@@H]2[C@@H](CCN2CCOCc2ccccc2)O1 | -109%
53 | CCS(=O)(=O)N1CCCC2(COCCN(c3cnccn3)C2)C1 (stereo unspecified) | 10.2%
54 | COc1cccc(-c2ncc(CN3CC[C@@H]4CC[C@H](C3)N4)s2)c1 | -12.4%
55 | CC(c1cn2ncsc2n1)n1cc2[nH]cccc-2c1=O (stereo unspecified) | -3.74%
56 | Cn1ccc(NC(=O)CN2C[C@@H]3CC[C@H]2CN(Cc2ccccn2)C3)n1 | 0.936%
